Shown are actives, neighbours in structure and some others; about 2.5% of the full set was active somewhere.
MEKK2wt PB1 HTS: raises or lowers MEK5 binding to wildtype human MEKK2 PB1 domain. 290,000 tested, 1.1% active. binding response (% of control), % at 10 µM. bead flow cytometry, Alexa488-MEK5 binding to MEKK2 WT; actives lie on both sides. Q9Y2U5. AID 1531; in the data active = binding response below about 67% or above about 130%
MEKK3 PB1 HTS: MEKK3-MEK5 PB1 interaction, increase or decrease | Q99759 | bead-based flow cytometry, Alexa488-MEK5 binding to MEKK3; actives lie on both sides; 0 = blocked by unlabeled MEK5, 100 = vehicle | binding response (% of control), % at 10 µM | 290,000 tested, 1.4% active | AID 1529;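 active = binding response more than 3 SD above or below the average of its plate-row segment, actives on both sides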;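 also: Alexa488 bead fluorescence after subtracting the streptavidin-only scavenger bead signal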
T cell HTS: T cell immune modulators affecting CD8 T cell-vesicle binding | 2C CD8+ T cell-vesicle binding, flow cytometry; stronger effect = lower value | response (vesicle binding), % at 7 µM | 330,000 tested, 0.068% active | AID 2052;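 active = response, share of CD8 T cells binding vesicles, and their 90th percentile fluorescence all below set limits, cut at about 80% in these data, passing the limit was not always enough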;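 also: values below 100% mean blocked vesicle binding to the CD8+ T cells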
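material = purified 2C TCR transgenic mouse naive CD8+ T cells | controls = Unloaded micro-vesicles (low), QL9 vesicles with 0.7% DMSO (high) | detection = cytometric PE anti-B7-1 and Alexa647 anti-CD8 signals after 1% paraformaldehyde fixation | incubation = binding step 1.5 h, 37 °C, antibody labelling 20 min, ice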
MEKK2mut PB1 HTS: signal of MEK5 binding to mutant human MEKK2 PB1 domain; percent response, % at 10 µM; bead flow cytometry, Alexa488-MEK5 binding to MEKK2 mutant; AID 1530; 290,000 tested, 0.35% active; in the data active = percent response above about 24%, passing the limit was not always enough
Rce1 inhib: yeast Ras-converting enzyme inhibition | 290,000 tested, 0.27% active | yeast membranes, quenched prenylated peptide cleavage fluorescence | Q03530 | calls only;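 active = fall in fluorescence gain of 50% or more versus controls, with final raw signal at or below 3038400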
Target sequence (Q03530 whole entry, looked up): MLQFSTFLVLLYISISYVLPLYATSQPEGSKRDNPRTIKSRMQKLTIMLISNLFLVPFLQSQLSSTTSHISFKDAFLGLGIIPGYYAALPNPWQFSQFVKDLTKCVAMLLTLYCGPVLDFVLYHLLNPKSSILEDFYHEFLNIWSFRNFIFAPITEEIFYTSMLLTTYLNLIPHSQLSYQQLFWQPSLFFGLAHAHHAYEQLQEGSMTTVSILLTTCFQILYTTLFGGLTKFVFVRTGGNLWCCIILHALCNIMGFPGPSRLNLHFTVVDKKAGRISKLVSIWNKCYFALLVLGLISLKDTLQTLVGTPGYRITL
UCH37 DUB inh: blocks the human deubiquitinase UCH37. inhibition, % (no concentration beside the values). purified proteasome/UCH37, Ub-AMC cleavage fluorescence. Q9Y5K5. 330,000 tested, 0.33% active;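 active = mean inhibition over replicate wells above about 20%, limit read from the data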
Target sequence (Q9Y5K5 whole entry, looked up): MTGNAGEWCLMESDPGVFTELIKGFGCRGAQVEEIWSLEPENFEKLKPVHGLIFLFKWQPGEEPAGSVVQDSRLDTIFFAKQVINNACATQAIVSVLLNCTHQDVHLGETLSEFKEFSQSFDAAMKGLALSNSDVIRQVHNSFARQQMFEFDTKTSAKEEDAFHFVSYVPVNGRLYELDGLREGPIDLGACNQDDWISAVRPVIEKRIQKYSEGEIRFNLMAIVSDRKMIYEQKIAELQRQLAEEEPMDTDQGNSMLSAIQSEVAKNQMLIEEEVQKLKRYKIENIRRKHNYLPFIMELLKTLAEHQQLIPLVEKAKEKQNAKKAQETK
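Signal – fluorescence, ex 355 nm, em 460 nm · System – Proteasome-bound UCH37 · Input – 0.15 nM proteasome as dispensed · Timing – 30 min preincubation with enzyme, 25 min cleavage at room temperature · Read-out basis – percent inhibition of cleavage signal versus uninhibited and no-proteasome wells · Medium – Tris-HCl pH 7.4 with ATP-MgCl2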
MEKK2wt confirm: raises or lowers MEK5 binding to wildtype human MEKK2, retest; 5,900 tested, 2.4% active; binding response (% of control), % at 10 µM; shares compounds with MEKK3 PB1 HTS; bead flow cytometry, Alexa488-MEK5 binding to MEKK2 WT; actives lie on both sides; in the data active = binding response below about 16% or above about 210%; inactive = in between
MEKK2mut-MEK5: signal of MEK5 binding to mutant human MEKK2, retest; shares compounds with MEKK3 PB1 HTS; bead flow cytometry, Alexa488-MEK5 binding to MEKK2 mutant; percent response, % at 10 µM; 5,900 tested, 2% active; AID 1893; in the data active = percent response mostly above about 71%, no sharp cut-off; inactive = mostly below about 38%;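 also: higher means compound restores mutant binding toward wildtype level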
MEKK3-MEK5 inh: MEKK3-MEK5 PB1 inhibition, single concentration confirmation | bead flow cytometry, Alexa488-MEK5 binding to MEKK3; stronger effect = lower value | 5,900 tested, 1.8% active | binding response (% of control), % at 10 µM | shares compounds with MEKK3 PB1 HTS;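 active = binding response below 72% of control, or above a set upper limit, though filed actives all read lower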
Each line names hits and unclear results; the compound was inactive in the other large screens (follow-up assays come after a bar, where shown); ! = a repeat was not active; [ ] = dose if it differs, or a comment.

COc1ccc(O)c(C=Nn2c(-c3ccco3)csc2=Nc2cccnc2)c1	none (no result: MEKK2wt PB1 HTS, MEKK3 PB1 HTS, T cell HTS, MEKK2mut PB1 HTS, Rce1 inhib)
O=c1c2ccccc2c(C=NC2CCN(Cc3ccccc3)CC2)c(O)n1Cc1ccc2c(c1)OCO2	MEKK2wt PB1 HTS 154.0 | MEKK2wt confirm inactive | MEKK2mut-MEK5 inactive | MEKK3-MEK5 inh inactive
COCCn1c(=NC(=O)c2cccs2)sc2cc(NC(C)=O)ccc21	none
CCN1CCc2c(sc(NC(=O)c3cc4ccccc4cc3OC)c2C(N)=O)C1	MEKK2wt PB1 HTS 149.0, MEKK2mut PB1 HTS 26.0 | MEKK2wt confirm inactive | MEKK2mut-MEK5 inactive | MEKK3-MEK5 inh inactive
CON=Cc1ccc(OC)c(Oc2nc(OC)cc(OC)n2)c1	none (no result: MEKK2wt PB1 HTS, MEKK3 PB1 HTS, T cell HTS, MEKK2mut PB1 HTS, Rce1 inhib)
Cn1ncc(C(=O)Nc2ccc(Cl)cc2)c1C(F)(F)F	MEKK3 PB1 HTS 74.0[inhibitor] | MEKK2wt confirm inactive | MEKK2mut-MEK5 inactive | MEKK3-MEK5 inh inactive
COc1ccc(OC)c(C=Nc2oc(-c3ccco3)c(-c3ccco3)c2C#N)c1	none (no result: MEKK2wt PB1 HTS, MEKK3 PB1 HTS, T cell HTS, MEKK2mut PB1 HTS, Rce1 inhib)
COc1ccc2[nH]c(=O)c(CNC3CCCCC3)cc2c1	MEKK3 PB1 HTS 78.0[inhibitor] | MEKK2wt confirm inactive | MEKK2mut-MEK5 inactive | MEKK3-MEK5 inh inactive
CCN(CC)S(=O)(=O)c1ccc(NN=C(C)c2ccncc2)nc1	none (no result: MEKK2wt PB1 HTS, MEKK3 PB1 HTS, T cell HTS, MEKK2mut PB1 HTS, Rce1 inhib)
CC(CC(=O)NC(C)(C)C)=NNC(=O)c1ccco1	none (no result: MEKK2wt PB1 HTS, MEKK3 PB1 HTS, T cell HTS, MEKK2mut PB1 HTS, Rce1 inhib)
CN1C/C(=C/c2cccnc2)C(=O)/C(=C/c2cccnc2)C1	MEKK3 PB1 HTS 59[inhibitor] (no result: Rce1 inhib) | MEKK2wt confirm inactive | MEKK2mut-MEK5 inactive | MEKK3-MEK5 inh inactive
COCCn1c(=NC(=O)C(C)(C)C)sc2cc([N+](=O)[O-])ccc21	MEKK3 PB1 HTS 72.0[inhibitor] | MEKK2wt confirm inactive | MEKK2mut-MEK5 inactive | MEKK3-MEK5 inh inactive
C/C(Cn1nnc2ccccc21)=N\OC(=O)c1ccccc1C	MEKK3 PB1 HTS 138.0 (no result: UCH37 DUB inh) | MEKK2wt confirm inactive | MEKK2mut-MEK5 inactive | MEKK3-MEK5 inh inactive
CC(C)c1ccc(NC(=O)c2snc3ccc(Cl)cc23)cc1	MEKK3 PB1 HTS 130 | MEKK2wt confirm inactive | MEKK2mut-MEK5 inactive | MEKK3-MEK5 inh inactive
Cc1cccc(C2c3[nH]c4ccccc4c3CCN2C(=O)c2cn(C)c3ccccc3c2=O)n1 (stereo not drawn)	MEKK2wt PB1 HTS 46[inhibitor] | MEKK2wt confirm inactive | MEKK2mut-MEK5 inactive | MEKK3-MEK5 inh inactive
CC(=O)NS(=O)(=O)c1ccc(NC(=O)c2cc(-c3ccc(C)cc3)nc3ccccc23)cc1	none
O=C(NN=Cc1c[nH]c2ccccc12)c1cc(-c2ccccc2)n[nH]1	none (no result: MEKK2wt PB1 HTS, MEKK3 PB1 HTS, T cell HTS, MEKK2mut PB1 HTS, Rce1 inhib)
COc1cccc(-c2nc(Cc3ccc(OC)c(OC)c3)no2)c1	MEKK2wt PB1 HTS -6.0[inhibitor] | MEKK2wt confirm inactive | MEKK2mut-MEK5 inactive | MEKK3-MEK5 inh inactive
CN1C(=O)C(CC(=O)O)SC1=NN=Cc1ccc(O)cc1O (stereo not drawn)	none (no result: MEKK2wt PB1 HTS, MEKK3 PB1 HTS, T cell HTS, MEKK2mut PB1 HTS, Rce1 inhib)
COC(=O)C1=C[C@@H](C(=O)OC)[C@@H]2C3=C(C(=O)[C@]2(CC(C)C)NC(=O)c2ccccc2)[C@H](C)n2c(=O)n(-c4ccccc4)c(=O)n2[C@@H]3C1	none
Cc1c2cc(O)c(=O)cc-2oc2cc(O)c(O)cc12	MEKK2wt PB1 HTS 25![inhibitor], MEKK3 PB1 HTS 54![inhibitor] | MEKK2wt confirm inactive | MEKK2mut-MEK5 inactive | MEKK3-MEK5 inh 64
Cc1ccc(S(=O)(=O)Oc2cccc(/C=N/Nc3ccc(C(=O)O)cc3)c2)cc1	MEKK3 PB1 HTS 132.0 (no result: UCH37 DUB inh) | MEKK2wt confirm inactive | MEKK2mut-MEK5 inactive | MEKK3-MEK5 inh inactive
Cc1ccc2nnnc(-c3ccccc3)c2c1	MEKK2wt PB1 HTS 54.0[inhibitor] | MEKK2wt confirm inactive | MEKK2mut-MEK5 inactive | MEKK3-MEK5 inh inactive
O=C1c2ccccc2NC(c2ccccc2)N1N=Cc1ccccc1 (stereo not drawn)	none (no result: MEKK2wt PB1 HTS, MEKK3 PB1 HTS, T cell HTS, MEKK2mut PB1 HTS, Rce1 inhib)
CCC(C)Sc1cc(-c2nc3cc(C)ccn3c2NC2CCCCC2)ccc1OC (stereo not drawn)	none (no result: MEKK2wt PB1 HTS, MEKK3 PB1 HTS, MEKK2mut PB1 HTS, Rce1 inhib)
COc1nccnc1NS(=O)(=O)c1ccc(NC(=S)NC(=O)c2ccc(F)c(F)c2)cc1	MEKK3 PB1 HTS 154 | MEKK2wt confirm inactive | MEKK2mut-MEK5 inactive | MEKK3-MEK5 inh inactive
CNC(=O)c1cc2ccccc2o1	MEKK3 PB1 HTS 124.0 | MEKK2wt confirm inactive | MEKK2mut-MEK5 inactive | MEKK3-MEK5 inh inactive
Cc1nnc(NC(=O)c2nn(CC(C)C)c(=O)c3ccccc23)s1	none
Brc1ccc(-c2nc3ncccn3c2NC2CCCCC2)o1	MEKK3 PB1 HTS 129.0 | MEKK2wt confirm inactive | MEKK2mut-MEK5 inactive | MEKK3-MEK5 inh inactive
CCN(CC)S(=O)(=O)c1ccc2c(c1)c(=O)c(C(=O)NCc1ccco1)cn2C	MEKK3 PB1 HTS 135.0 | MEKK2wt confirm inactive | MEKK2mut-MEK5 inactive | MEKK3-MEK5 inh inactive
Cc1ccc(CNC(=O)Cn2c(=O)c3sccc3n(Cc3ccc([N+](=O)[O-])cc3)c2=O)cc1	MEKK3 PB1 HTS 163.0 (no result: UCH37 DUB inh) | MEKK2wt confirm inactive | MEKK2mut-MEK5 inactive | MEKK3-MEK5 inh inactive
COc1ccccc1N(CC(=O)NCC1CCCO1)C(=O)CNS(=O)(=O)c1ccccc1 (stereo not drawn)	MEKK3 PB1 HTS 135 | MEKK2wt confirm inactive | MEKK2mut-MEK5 inactive | MEKK3-MEK5 inh inactive

Compound activity deposited in PubChem BioAssay by several laboratories.
